The list is a sample of the results.
Apaf1 activ: activators of human Apaf-1 apoptosome, primary screen, biochemical, DEVD-Rh110 fluorescence, uHTS | activity change, negative = activation, % at 20 µM | AID 489031, 2010 | 330,000 compounds, 0.31% hits | Apaf-1 apoptosome caspase-3 activation; stronger effect = lower value | Apoptotic protease-activating factor 1 (Homo sapiens), O14727;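 active = activity change at or below -40% at 20 µM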
Target sequence (O14727 whole entry, looked up): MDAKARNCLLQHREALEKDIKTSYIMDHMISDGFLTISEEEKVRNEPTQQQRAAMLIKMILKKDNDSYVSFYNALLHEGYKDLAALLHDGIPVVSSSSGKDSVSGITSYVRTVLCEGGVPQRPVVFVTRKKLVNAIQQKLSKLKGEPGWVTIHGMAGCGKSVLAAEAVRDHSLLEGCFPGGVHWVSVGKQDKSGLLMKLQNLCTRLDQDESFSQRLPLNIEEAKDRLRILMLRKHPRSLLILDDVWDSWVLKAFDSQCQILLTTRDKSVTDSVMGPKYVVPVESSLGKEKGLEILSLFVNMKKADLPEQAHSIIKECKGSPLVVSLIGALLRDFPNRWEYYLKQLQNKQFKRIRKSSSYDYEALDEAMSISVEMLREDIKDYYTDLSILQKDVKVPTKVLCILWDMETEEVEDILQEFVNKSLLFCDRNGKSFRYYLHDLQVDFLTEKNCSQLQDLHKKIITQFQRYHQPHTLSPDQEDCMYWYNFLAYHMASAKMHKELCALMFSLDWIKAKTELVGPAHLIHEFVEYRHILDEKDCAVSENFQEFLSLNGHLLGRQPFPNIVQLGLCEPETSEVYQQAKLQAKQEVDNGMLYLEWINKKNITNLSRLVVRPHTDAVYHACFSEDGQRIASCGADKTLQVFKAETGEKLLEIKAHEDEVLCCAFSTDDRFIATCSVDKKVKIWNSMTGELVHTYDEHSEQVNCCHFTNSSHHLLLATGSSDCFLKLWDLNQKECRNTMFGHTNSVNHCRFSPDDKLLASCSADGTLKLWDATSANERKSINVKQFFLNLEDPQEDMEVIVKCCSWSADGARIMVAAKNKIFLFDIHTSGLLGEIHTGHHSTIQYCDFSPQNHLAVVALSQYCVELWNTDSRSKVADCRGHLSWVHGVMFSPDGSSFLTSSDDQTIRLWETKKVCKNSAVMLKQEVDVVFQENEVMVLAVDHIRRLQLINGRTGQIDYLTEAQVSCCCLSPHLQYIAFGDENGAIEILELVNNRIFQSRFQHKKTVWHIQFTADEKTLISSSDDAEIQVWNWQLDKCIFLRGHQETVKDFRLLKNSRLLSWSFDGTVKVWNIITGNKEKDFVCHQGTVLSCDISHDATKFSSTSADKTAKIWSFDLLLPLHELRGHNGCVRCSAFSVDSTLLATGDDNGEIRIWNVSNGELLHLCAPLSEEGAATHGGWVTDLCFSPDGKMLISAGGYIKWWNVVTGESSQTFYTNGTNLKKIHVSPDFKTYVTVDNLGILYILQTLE
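Material: reconstituted apoptosome of Apaf-1, cytochrome c, caspase-9, procaspase-3; times: 30 min preincubation, 50 min reaction, room temperature; measured by: fluorescence, 540 nm emission, 480 nm excitation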
Rh110 interf act: Rh110 fluorescence interference by putative Apaf-1 activators, confirmation, artefact control for Apaf-1 activator project, biochemical, 20 µM; shares compounds with Apaf1 activ; quenched caspase reaction, Ex480/Em540; fluorescence interference (activity change), % at 20 µM, hits read low; 980 tested, under 10 active;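 active = mean activity change at or below -40% when tested at 20 µM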
Apaf-1 act conf: Apaf-1 activators, single-dose retest, confirmation, biochemical, fluorescence, DEVD-Rh110, 20 µM; 980 compounds, 5% hits; AID 504617, 2011; activity change, negative = activation, % at 20 µM; reconstituted apoptosome caspase-3 activity; stronger effect = lower value; shares compounds with Apaf1 activ;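 active = mean activity change at or below -40%, meaning activation of 40% or more, at 20 µM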
Hits are given with their value; – = inactive; · = not tested or not shown.

SMILES | Apaf1 activ | Rh110 interf act | Apaf-1 act conf
Cc1c(CCOC(=O)c2ccc(Cl)cc2Cl)sc[n+]1CC(=O)c1ccccc1 | – | · | ·
COc1ccc(C2CC(=O)Oc3c(C(CCN4CCCC(C)C4)c4ccc(N(C)C)cc4)c(OC)cc(OC)c32)cc1 (centres undefined) | – | · | ·
Cc1cccc(C)c1NC(=O)CSc1nnc(-c2ccco2)c(-c2ccco2)n1 | – | · | ·
CC(C)(C)N1C(=O)Cc2c1nc(N)c1c(N)nc(N3CCCCC3CO)c(C#N)c21 (centres undefined) | – | · | ·
CCOc1ccccc1NC(=O)C(CC(C)C)NC(=O)C1CCCCC1 (centres undefined) | -53 | – | –
NC1=C(Br)C(=O)c2ccccc2C1=O | – | · | ·
O=C(N/N=C/c1ccc(OC(=O)c2ccccc2)cc1)c1ccc(CN2CCOCC2)cc1 | -67.9 | – | –
CCN(CC)CCN(C(=O)c1ccc(C(C)=O)cc1)c1nc2ccc(Cl)cc2s1 | -328.6 | – | –
CCO/C=C1/C(=O)N(C)C(=O)c2cc(OC)ccc21 | – | · | ·
CCc1cc2c(SCC(=O)N3CC(=O)Nc4ccccc43)ncnc2s1 | – | · | ·
O=C(NCCCn1ccnc1)C1c2ccccc2Oc2ccccc21 | -417 | – | –
CC(=O)N(/N=C1\Sc2ccccc2C1=O)c1ccccc1C | – | · | ·
CC(C)(C)c1ccc(S(=O)(=O)/N=C2\C=C(NS(=O)(=O)c3ccccc3)C(=O)c3ccccc32)cc1 | – | · | ·
CCN1CCN(c2ccc(S(=O)(=O)N3CCCCC3)cc2NC(=O)/C=C/c2ccc(OC(F)F)cc2)CC1 | – | · | ·
Nc1ccccc1C(=O)Nc1cccc2ccccc12 | -113.8 | – | –
CC1=NN(c2ccc(C(=O)O)c(N)c2)C(=O)C1 | – | · | ·
N#CC1=C(N)C(C#N)(C#N)[C@H](c2ccoc2)[C@H]2CN(Cc3ccccc3)CC=C12 | – | · | ·
C#CCOCCOCCOCCNc1nc(N2CCN(C(=O)CCCCCCCCCCNC(=O)Cn3cc(CCCCCN)nn3)CC2)nc(N2CCN(C(=O)CCCCCCCCCCNC(=O)[C@H](CO)n3cc(CCCCCN)nn3)CC2)n1 | – | · | ·
Nc1nn2c(-c3ccccc3)cc(=O)[nH]c2c1N=Nc1ccc(O)cc1 | – | · | ·
CCOC(=O)c1nn(-c2ccccc2)c(=O)c2c(N)scc12 | – | · | ·
Cc1cccc(-n2c(N)c(C(=O)NCCN3CCOCC3)c3nc4ccccc4nc32)c1 | – | · | ·
CCOC(=O)N1CCN(C2=C(NS(=O)(=O)c3ccc(NC(C)=O)cc3)C(=O)c3ccccc3C2=O)CC1 | – | · | ·
Cc1ccc(NC2=CC(=O)C(=O)c3ccccc32)cc1 | – | · | ·
Cc1nn(-c2ccccc2)c(C)c1CN(C)C(=O)c1ccc(S(=O)(=O)NCc2ccco2)cc1 | – | · | ·
O=C(NCCCCCCNC(=O)OC1CCS(=O)(=O)C1)OC1CCS(=O)(=O)C1 (centres undefined) | -47.7 | – | –
SMILES | Apaf1 activ | Rh110 interf act | Apaf-1 act conf
Cc1nc(C(=O)NNC(=O)Nc2ccccc2)cs1 | – | · | ·
CCOc1ccc2nc(N(CCN(C)C)C(=O)c3ccc4c(c3)CCCC4)sc2c1 | – | · | ·
C[C@@H](CN1C2=NC[C@H](Cc3ccccc3)N2C[C@H]1Cc1ccc(O)cc1)NC(=O)CCC1CCCCC1 | – | · | ·
O=C1C2C3C=CC(CC3)C2C(=O)N1c1cccc(C(F)(F)F)c1 (centres undefined) | -119.5 | – | –
CCN(CC)c1ccc(/C=C2/C(=O)N(c3ccc([N+](=O)[O-])cc3)N=C2N2CCOCC2)cc1 | – | · | ·
COc1ccc(CN(C)C(=O)c2cc(S(=O)(=O)NCc3ccccc3)ccc2C)c(OC)c1 | – | · | ·
CC1=NN(c2ccccc2)C(=O)/C1=C/c1ccc[nH]1 | -138 | – | –
COc1ccc(OC)c2c1C(=O)c1ccccc1C2=O | – | · | ·
CN(Cc1c(F)cccc1Cl)C(=O)c1ccc(COc2ccccc2)cc1 | – | · | ·
NC(=O)CSc1nc2scc(-c3ccc(Cl)cc3)c2c(=O)n1Cc1ccccc1 | – | · | ·
CCOc1ccc(-n2nc3ccc(N)cc3n2)cc1 | – | · | ·
CCOc1ccc2oc(C(=O)N(C)CC(=O)Nc3ccc(OCC)c(OCC)c3)c(C)c2c1 | -54.8 | – | –
Cc1ccc(C(=O)NNc2cc(N3CCCC3)nc(N3CCCC3)n2)cc1 | – | · | ·
CCOc1cc(/C=C2/C(=O)N(c3ccccc3)N=C2C)ccc1OC(=O)c1cccs1 | – | · | ·
COc1ccccc1NC(=O)c1nc[nH]c1C(=O)Nc1ccccc1OC | – | · | ·
O=C(CSc1nnc(-c2ccncc2)n1CCc1ccccc1)N1CCCC1 | -262.6 | – | –
CC(C)Oc1cccc(C(=O)Nc2ncn[nH]2)c1 | -47.8 | – | –
CN(C)CCN(C(=O)c1ccc2c(c1)CCCC2)c1nc2cc3c(cc2s1)OCCO3 | – | · | ·
CCc1ccc(NC(=O)[C@H](Cc2c[nH]c3ccccc23)NC(=O)[C@@H]2Cc3ccccc3CN2)cc1 | – | · | ·
Cc1ccc(Oc2nc(CN3CCOCC3)nc3sc4c(c23)CCC(C)C4)cc1 (centres undefined) | – | · | ·
O=C(CNc1cccc2ccccc12)N/N=C/C(Br)=C/c1ccccc1 | – | · | ·
CCC(=O)N(C1=C(NC)C(=O)c2ccccc2C1=O)C(C)C | – | · | ·
Cc1[nH]n(-c2ccccc2)c(=O)c1C(=O)c1ccccc1 | – | · | ·
Cc1ccc(C=Nc2ccccc2C(=O)Nc2ccccc2)cc1 | -464 | – | –
CCC(C)n1c(NC(=O)c2ccccc2)c(C#N)c2nc3ccccc3nc21 (centres undefined) | – | · | ·
SMILES | Apaf1 activ | Rh110 interf act | Apaf-1 act conf
CC1=NN(c2ccccc2)C(=O)/C1=C\c1cn(CCC#N)nc1-c1ccc(Cl)cc1 | – | · | ·
O=C(N/N=C/c1ccc(-c2ccccc2[N+](=O)[O-])o1)[C@H]1C[C@@H]1c1ccccc1 | – | · | ·
CC1(C)C(C(=O)OCC(Cl)(Cl)Cl)N2C(=O)C(NC(=O)Cc3ccccc3)C2S1=O (centres undefined) | -84.7 | – | –
COc1ccc(NC(=S)Nc2ccccn2)c(OC)c1 | -48.0 | – | –
COc1ccc(NC(=O)c2c[nH]n3c(=O)cc(C4CCN(C(=O)OC(C)(C)C)CC4)nc23)cc1Cl | – | · | ·
Cc1ccc(-n2c(SCC(=O)Nc3cc(C)on3)nc3c([nH]c4ccccc43)c2=O)cc1 | – | · | ·
Oc1ccc(-c2csc(-c3c[nH]c4ccccc34)n2)c(O)c1 | -275.9 | – | –
O=C(c1ccc(F)cc1)[C@@H]1[C@@H](C(=O)c2ccccc2)[C@@]2(C(=O)Nc3ccccc32)[C@H]2c3ccccc3C=CN12 | – | · | ·
COCCn1c(N)c(C(=O)OCc2ccccc2)c2nc3ccccc3nc21 | – | · | ·
CC(C)(O)C#Cc1ccc(CN2CCC(n3nccc3NC(=O)C3CC3)CC2)cc1 | -78.6 | – | –
O=C(c1cccc(S(=O)(=O)NCc2ccccc2)c1)N1CCN(c2cccc(C(F)(F)F)c2)CC1 | – | · | ·
CCCCCCSc1cc(-c2nc3ccc(C)cn3c2NCCCC)ccc1OC | – | · | ·
COc1cc(/C=N/NC(=O)c2ccncc2)ccc1OCC(=O)Nc1cccc([N+](=O)[O-])c1 | -125.3 | – | –
CCOC(=O)N1CCN(c2ccc([N+](=O)[O-])cc2)CC1 | -141.8 | – | –
Cc1ccc(N(C)S(=O)(=O)c2cccc(C(=O)Nc3ccc(C)cn3)c2)cc1 | – | · | ·
CC1(C)S[C@@H]2[C@H](NC(=O)[C@H](N)c3ccccc3)C(=O)N2[C@H]1C(=O)O | – | · | ·
COC(CNC(=S)Nc1ccc([N+](=O)[O-])cc1)OC | -58.1 | – | –

Assay outcomes deposited in PubChem BioAssay by Sanford-Burnham Center for Chemical Genomics.
